From ChEMBL document CHEMBL3351887, “'Click' assembly of glycoclusters and discovery of a trehalose analogue that retards Aβ40 aggregation and inhibits Aβ40-induced neurotoxicity” (Bioorg Med Chem Lett, 2014)

What was measured:
[1] = molecular target: Amyloid-beta precursor protein (Homo sapiens) (UniProt P05067); test: Inhibition of amyloid beta-40 aggregation (unknown origin) assessed as beta-turns at 180 uM after 72 hrs by CD spectra analysis (reference value: 0%); design: scale not given: the % may be the effect or the level left
Amyloid-beta precursor protein (Homo sapiens), sequence (P05067 whole entry): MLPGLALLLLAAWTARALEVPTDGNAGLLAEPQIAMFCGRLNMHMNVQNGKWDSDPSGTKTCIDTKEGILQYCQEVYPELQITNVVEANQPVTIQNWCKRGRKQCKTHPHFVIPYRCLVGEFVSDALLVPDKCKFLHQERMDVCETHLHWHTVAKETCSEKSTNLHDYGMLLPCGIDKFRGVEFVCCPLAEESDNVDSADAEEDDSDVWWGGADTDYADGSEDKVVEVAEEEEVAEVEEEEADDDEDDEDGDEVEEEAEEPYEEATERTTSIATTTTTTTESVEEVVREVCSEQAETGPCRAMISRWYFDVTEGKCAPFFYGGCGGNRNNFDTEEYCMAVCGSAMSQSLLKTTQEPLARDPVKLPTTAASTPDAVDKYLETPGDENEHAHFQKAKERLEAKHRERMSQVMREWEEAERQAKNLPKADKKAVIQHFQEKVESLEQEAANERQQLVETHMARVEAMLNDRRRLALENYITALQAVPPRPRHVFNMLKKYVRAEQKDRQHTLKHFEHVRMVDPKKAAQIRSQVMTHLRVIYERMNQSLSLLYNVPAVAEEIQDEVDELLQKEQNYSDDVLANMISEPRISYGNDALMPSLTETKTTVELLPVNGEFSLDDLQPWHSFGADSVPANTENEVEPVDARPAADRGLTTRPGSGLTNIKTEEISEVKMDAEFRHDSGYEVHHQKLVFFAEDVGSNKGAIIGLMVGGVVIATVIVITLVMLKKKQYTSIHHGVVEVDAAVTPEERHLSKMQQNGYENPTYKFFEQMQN
Procedure, shortened: (§1)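 Low-molecular-weight Aβ40 was prepared by dissolving the peptide in dilute aqueous NaOH (pH 10.5–12) and diluting in phosphate buffer (pH 7.4). It was sonicated for 60 s and ultracentrifuged at 80,000 rpm for 90 min at 4 °C, and the supernatant was used. Compound and Aβ40 were incubated quiescently at pH 7.4 and 37 °C at molar ratios 1:5, 1:1 and 5:1. Secondary-structure fractions were read from CD spectra after 72 h.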

[2] = molecular target: Amyloid-beta precursor protein (Homo sapiens) (UniProt P05067); test: Inhibition of amyloid beta-40 aggregation (unknown origin) assessed as beta-turns at 36 uM after 72 hrs by CD spectra analysis (reference value: 0%); design: scale not given: the % may be the effect or the level left; procedure, shortened: as §1
[3] = molecular target: Amyloid-beta precursor protein (Homo sapiens) (UniProt P05067); test: Inhibition of amyloid beta-40 aggregation (unknown origin) assessed as beta-sheet at 36 uM after 72 hrs by CD spectra analysis (reference value: 2 to 3%); design: scale not given: the % may be the effect or the level left; procedure, shortened: as §1
[4] = molecular target: Amyloid-beta precursor protein (Homo sapiens) (UniProt P05067); test: Inhibition of amyloid beta-40 aggregation (unknown origin) assessed as alpha-helix at 180 uM after 72 hrs by CD spectra analysis (reference value: 11 to 15%); design: scale not given: the % may be the effect or the level left; procedure, shortened: as §1
[5] = molecular target: Amyloid-beta precursor protein (Homo sapiens) (UniProt P05067); test: Inhibition of amyloid beta-40 aggregation (unknown origin) assessed as beta-turns at 900 uM after 72 hrs by CD spectra analysis (reference value: 0%); design: scale not given: the % may be the effect or the level left; procedure, shortened: as §1
[6] = molecular target: Amyloid-beta precursor protein (Homo sapiens) (UniProt P05067); test: Inhibition of amyloid beta-40 aggregation (unknown origin) assessed as unordered at 36 uM after 72 hrs by CD spectra analysis (reference value: 82 to 85%); design: scale not given: the % may be the effect or the level left; procedure, shortened: as §1
[7] = molecular target: Amyloid-beta precursor protein (Homo sapiens) (UniProt P05067); test: Inhibition of amyloid beta-40 aggregation (unknown origin) assessed as alpha-helix at 36 uM after 72 hrs by CD spectra analysis (reference value: 11 to 15%); design: scale not given: the % may be the effect or the level left; procedure, shortened: as §1
[8] = Toxicity in C57BL/6 mouse primary cortical neurons assessed as reduction in cell viability at 240 to 600 uM after 48 hrs by trypan blue dye exclusion assay; assay type: cell-based; settings: cerebral cortex neuron
[9] = molecular target: Amyloid-beta precursor protein (Homo sapiens) (UniProt P05067); test: Inhibition of amyloid beta-40 aggregation (unknown origin) assessed as unordered at 180 uM after 72 hrs by CD spectra analysis (reference value: 82 to 85%); design: scale not given: the % may be the effect or the level left; procedure, shortened: as §1
[10] = molecular target: Amyloid-beta precursor protein (Homo sapiens) (UniProt P05067); test: Inhibition of amyloid beta-40 aggregation (unknown origin) assessed as beta-sheet at 180 uM after 72 hrs by CD spectra analysis (reference value: 2 to 3%); design: scale not given: the % may be the effect or the level left; procedure, shortened: as §1
[11] = Neuroprotective activity in C57BL/6 mouse primary cortical neurons assessed as reduction in amyloid beta-40-induced cell death at 240 uM pre-incubated with amyloid beta-40 for 6 hrs and measured after 48 hrs by trypan blue dye exclusion assay; assay type: functional, Cerebral cortex neuron; design: scale not given: the % may be the effect or the level left
[12] = molecular target: Amyloid-beta precursor protein (Homo sapiens) (UniProt P05067); test: Inhibition of amyloid beta-40 aggregation (unknown origin) assessed as alpha-helix at 900 uM after 72 hrs by CD spectra analysis (reference value: 11 to 15%); design: scale not given: the % may be the effect or the level left; procedure, shortened: as §1
[13] = Neuroprotective activity in C57BL/6 mouse primary cortical neurons assessed as reduction in amyloid beta-40-induced cell death at 600 uM pre-incubated with amyloid beta-40 for 6 hrs and measured after 48 hrs by trypan blue dye exclusion assay; assay type: functional, Cerebral cortex neuron; design: scale not given: the % may be the effect or the level left
[14] = molecular target: Amyloid-beta precursor protein (Homo sapiens) (UniProt P05067); test: Inhibition of amyloid beta-40 aggregation (unknown origin) assessed as fibril width at 1800 uM for 7 days at pH 7.4 by transmission electron microscopy (reference value: 12.3 +/- 1.2 nanometer)
[15] = molecular target: Amyloid-beta precursor protein (Homo sapiens) (UniProt P05067); test: Inhibition of amyloid beta-40 aggregation (unknown origin) assessed as beta-sheet at 900 uM after 72 hrs by CD spectra analysis (reference value: 2 to 3%); design: scale not given: the % may be the effect or the level left; procedure, shortened: as §1
[16] = molecular target: Amyloid-beta precursor protein (Homo sapiens) (UniProt P05067); test: Inhibition of amyloid beta-40 aggregation (unknown origin) assessed as unordered at 900 uM after 72 hrs by CD spectra analysis (reference value: 82 to 85%); design: scale not given: the % may be the effect or the level left; procedure, shortened: as §1
[17] = molecular target: Amyloid-beta precursor protein (Homo sapiens) (UniProt P05067); test: Inhibition of amyloid beta-40 aggregation (unknown origin) assessed as extension of lag phase of Abeta40 aggregation at 100 uM by ThT fluorescence assay; design: scale not given: the % may be the effect or the level left
Procedure, shortened: (§2)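 Monomer-rich Aβ40 (35 µM, supernatant after NaOH dissolution, sonication and ultracentrifugation) was incubated with 10 nM–100 µM compound in 20 mM phosphate buffer pH 7.4 (I 0.15 M), with 20 µM ThT and 0.007% NaN3, quiescent at 37 °C. Fluorescence (ex 440, em 480 nm) was read every 5 min. Lag time came from an empirical sigmoidal nonlinear-regression fit; mean ± SE of four independent experiments.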

[18] = molecular target: Amyloid-beta precursor protein (Homo sapiens) (UniProt P05067); test: Inhibition of amyloid beta-40 aggregation (unknown origin) assessed as extension of lag phase of Abeta40 aggregation by ThT fluorescence assay; procedure, shortened: as §2

Compound: OC[C@H]1O[C@H](O[C@H]2O[C@H](CO)[C@@H](O)[C@H](O)[C@H]2O)[C@H](O)[C@@H](O)[C@@H]1O [TREHALOSE]
- Activity [1]: 33%
- Activity [2]: 30%
- Activity [3]: 36%
- Activity [4]: 26%
- Activity [5]: 29%
- Activity [6]: 15%
- Activity [7]: 19%
- Activity [8]: Non-toxic
- Activity [9]: 5%
- Activity [10]: 36%
- Activity [11]: 39%
- Activity [12]: 18%
- Activity [13]: 55%
- Activity [14]: 11.8 nm
- Activity [15]: 36%
- Activity [16]: 17%

Compound: OC[C@H]1O[C@@H](n2cc(COCC(COCc3cn([C@@H]4O[C@H](CO)[C@@H](O)[C@H](O)[C@H]4O)nn3)(COCc3cn([C@@H]4O[C@H](CO)[C@@H](O)[C@H](O)[C@H]4O)nn3)COCC(COCc3cn([C@@H]4O[C@H](CO)[C@@H](O)[C@H](O)[C@H]4O)nn3)(COCc3cn([C@@H]4O[C@H](CO)[C@@H](O)[C@H](O)[C@H]4O)nn3)COCc3cn([C@@H]4O[C@H](CO)[C@@H](O)[C@H](O)[C@H]4O)nn3)nn2)[C@H](O)[C@@H](O)[C@@H]1O
- Activity [17]: 28%
- inhibition [18]: Dose-dependent effect

Compound: OC[C@H]1O[C@@H](O[C@H]2[C@H](O)[C@@H](O)[C@H](n3cc(COCC(COCc4cn([C@@H]5O[C@H](CO)[C@@H](O[C@@H]6O[C@H](CO)[C@H](O)[C@H](O)[C@H]6O)[C@H](O)[C@H]5O)nn4)(COCc4cn([C@@H]5O[C@H](CO)[C@@H](O[C@@H]6O[C@H](CO)[C@H](O)[C@H](O)[C@H]6O)[C@H](O)[C@H]5O)nn4)COCC(COCc4cn([C@@H]5O[C@H](CO)[C@@H](O[C@@H]6O[C@H](CO)[C@H](O)[C@H](O)[C@H]6O)[C@H](O)[C@H]5O)nn4)(COCc4cn([C@@H]5O[C@H](CO)[C@@H](O[C@@H]6O[C@H](CO)[C@H](O)[C@H](O)[C@H]6O)[C@H](O)[C@H]5O)nn4)COCc4cn([C@@H]5O[C@H](CO)[C@@H](O[C@@H]6O[C@H](CO)[C@H](O)[C@H](O)[C@H]6O)[C@H](O)[C@H]5O)nn4)nn3)O[C@@H]2CO)[C@H](O)[C@@H](O)[C@H]1O
- Activity [17]: 28%
- inhibition [18]: Dose-dependent effect
